Assay results published in ChEMBL document CHEMBL4033788, “Novel Ligustrazine-Based Analogs of Piperlongumine Potently Suppress Proliferation and Metastasis of Colorectal Cancer Cells in Vitro and in Vivo” (J Med Chem, 2018).
≈ marks a conversion by molar mass, not a printed value.

How the values were obtained:
K562 [1] = experiment: Antiproliferative activity against human K562 cells after 72 hrs by MTT assay; format: functional, cell-based; conditions: K562, 72 h
How it was run: (§1)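 Cells grown in RPMI 1640 with 10% FBS in 96-well plates overnight, then exposed to test agents in triplicate for 72 h. MTT (5 mg/mL stock) added for the last 4 h, formazan dissolved in DMSO, absorbance read at 570 nm. Inhibition = (1 − OD treated/OD control) × 100%.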

HCT-116 [2] = experiment: Antiproliferative activity against human HCT116 cells after 72 hrs by MTT assay; format: functional, cell-based; conditions: HCT-116, 72 h; how it was run: as §1
U-87 MG [3] = experiment: Antiproliferative activity against human U87MG cells after 72 hrs by MTT assay; format: functional, cell-based, U-87MG ATCC; how it was run: as §1
A549 [4] = experiment: Antiproliferative activity against human A549 cells after 72 hrs by MTT assay; format: functional, cell-based; conditions: A549, 72 h
[5] = Solubility of compound in phosphate buffer at pH 7.4 after 8 hrs by HPLC analysis; format: physicochemical
How it was run: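 Compound was shaken in 50 mM phosphate buffer (pH 7.4) at 20 °C, centrifuged, and the supernatant analysed by HPLC. Conditions were a C18 column, acetonitrile–water 60/40 (v/v) at 1.0 mL/min, with detection at 254 nm. Run in triplicate.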

[6] = Aqueous solubility of compound by HPLC analysis; format: physicochemical; conditions: water
How it was run: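 Compound shaken in pure water or 50 mM phosphate buffer pH 7.4 at 20 °C, then centrifuged. Supernatant assayed by C18 HPLC (acetonitrile–water 60/40, 1.0 mL/min, 254 nm). Triplicate.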

[7] = Drug level in DMSO treated with (E)-3-Chloro-1-(3-(3,5,6-trimethylpyrazin-2-yl)acryloyl)-5,6-dihydropyridin-2(1H)-one at 5 mg up to 8 hrs in presence of methyl thioglycolate by 1H NMR analysis
A549 [8] = experiment: Antiproliferative activity against human A549 cells after 72 hrs in presence of piperlongumine by MTT assay; format: functional, cell-based; conditions: A549, 72 h; how it was run: as §1
K562 [9] = experiment: Antiproliferative activity against human K562 cells after 72 hrs in presence of piperlongumine by MTT assay; format: functional, cell-based; conditions: K562, 72 h; how it was run: as §1
U-87 MG [10] = experiment: Antiproliferative activity against human U87MG cells after 72 hrs in presence of piperlongumine by MTT assay; format: functional, cell-based, U-87MG ATCC; how it was run: as §1
HCT-116 [11] = experiment: Antiproliferative activity against human HCT116 cells after 72 hrs in presence of piperlongumine by MTT assay; format: functional, cell-based; conditions: HCT-116, 72 h; how it was run: as §1

Row | SMILES | IC50 (K562 [1]) [µM] | IC50 (HCT-116 [2]) [µM] | IC50 (U-87 MG [3]) [µM] | IC50 (A549 [4]) [µM] | solubility at 8 h [5] [µg/mL] | solubility [6] [µg/mL] | IC50 (A549 [8]) [µM] | IC50 (K562 [9]) [µM] | IC50 (U-87 MG [10]) [µM] | IC50 (HCT-116 [11]) [µM] | Drug metabolism [7]
1 | Cc1nc(C)c(/C=C/C(=O)N2CCCCC2=O)nc1C | > 50 | > 50 | > 50 | > 50 |  |  |  |  |  |  | 
2 | COC(=O)CSC1CCN(C(=O)/C=C/c2nc(C)c(C)nc2C)C(=O)C1Cl (configuration not stated) |  |  |  |  |  |  |  |  |  |  | Metabolite detected
3 | Cc1nc(C)c(C)nc1C [LIGUSTRAZINE] |  |  |  |  |  |  | 15.2 | 5.09 | 16.1 | 8.17 | 

Now from value to compound, other results behind:

Row | IC50 (K562 [1]) [µM] | IC50 (HCT-116 [2]) [µM] | IC50 (U-87 MG [3]) [µM] | IC50 (A549 [4]) [µM] | solubility at 8 h [5] [µg/mL] | solubility [6] [µg/mL] | IC50 (A549 [8]) [µM] | IC50 (K562 [9]) [µM] | IC50 (U-87 MG [10]) [µM] | IC50 (HCT-116 [11]) [µM] | SMILES | Drug metabolism [7]
4 | 0.48 | 0.46 | 4.28 | 2.48 | 67.3 (≈ 192 µM) | 20.2 (≈ 57.6 µM) |  |  |  |  | Cc1nc(C)c(/C=C/C(=O)N2CCC=C(Br)C2=O)nc1C | 
5 | 1.13 | 1.67 | 8.73 | 4.86 | 328 (≈ 1210 µM) | 42.6 (≈ 157 µM) |  |  |  |  | Cc1nc(C)c(/C=C/C(=O)N2CCC=CC2=O)nc1C | 
6 | 0.64 | 0.76 | 7.26 | 3.19 | 49.9 (≈ 125 µM) | 14.5 (≈ 36.5 µM) |  |  |  |  | Cc1nc(C)c(/C=C/C(=O)N2CCC=C(I)C2=O)nc1C | 
